Experimental data reported in the RNAGym collection of RNA variant scans (doi:10.1002/anie.201605470).

B1: Osa-1-4 twister ribozyme (parent)
chain: CCGCCUAACACUGCCAAUGCCGGUCCCAAGCCCGGAUAAAAGUGGAGGGGGCGG

Variants of: B1
Experiment: self-cleavage, relative activity (ratio to wild type); higher = more cleavage; co-transcriptional
Summary of the method: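 Values are relative activity: the fraction cleaved, normalised to wild type. A doped DNA template for a 54-nucleotide twister ribozyme from Oryza sativa had 97 % wild-type base and 1 % of each other base at the 48 positions downstream of the cleavage site. The RNA was transcribed in vitro for 2 h at 37 °C so that it could cleave itself co-transcriptionally, then sequenced deeply, with cleavage status scored from the presence or absence of upstream sequence in reads.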

Variant | self-cleavage
A10G C21G | 0.08
A10G C21U | 0.89
A10G C21A | 0.33
C9G G54A | 0.71
C9G G54C | 0.77
C9G G54U | 0.73
A10C G48U | 0.02
A10C G48A | 0.02
A10C G48C | 0.02
C9U G19U | 0.08
C9U G19A | 0.26
C9U G19C | 0.05
A10C U18A | 0.08
A10C U18G | 0.24
A10C U18C | 0.07
A10C A36U | 0.09
A10C A36C | 0.03
A10C A36G | 0.11
A10C U43C | 0.05
A10C U43A | 0.39
A10C U43G | 0.64
A10G A8G | 0.49
A10G A8U | 0.12
A10G A8C | 0.13

Variant | self-cleavage
A10C C11A | 0.1
A10C C11U | 0.51
A10C C11G | 0.04
A10C G13A | 0.02
A10C G13U | 0.03
A10C G13C | 0.02
A10G C27U | 0.1
A10G C27G | 0.07
A10G C27A | 0.12
C9U G48A | 0.03
C9U G48C | 0.04
C9U G48U | 0.03
A10C U24A | 0.02
A10C U24G | 0.02
A10C U24C | 0.04
A10G C14G | 0.16
A10G C14U | 0.28
A10G C14A | 0.11
A10C U12C | 0.06
A10C U12A | 0.03
A10C U12G | 0.04
A10G A17U | 0.85
A10G A17G | 0.64
A10G A17C | 0.44

Variant | self-cleavage
A10G C26U | 0.5
A10G C26A | 0.04
A10G C26G | 0.18
A10G G23C | 0.05
A10G G23U | 0.05
A10G G23A | 0.1
C9U G13C | 0.01
C9U G13A | 0.04
C9U G13U | 0.01
C9U G49C | 0.04
C9U G49A | 0.06
C9U G49U | 0.05
A10C A41U | 0.06
A10C A41G | 0.11
A10C A41C | 0.05
A10C G50C | 0.04
A10C G50A | 0.11
A10C G50U | 0.04
C9G U43G | 0.21
C9G U43A | 0.87
C9G U43C | 0.16
C9U G35C | 0.21
C9U G35U | 0.59
C9U G35A | 0.53

Variant | self-cleavage
A10C C52U | 0.11
A10C C52G | 0.11
A10C C52A | 0.06
C9U U12G | 0.06
C9U U12A | 0.24
C9U U12C | 0.05
A10C A28U | 0.05
A10C A28C | 0.08
A10C A28G | 0.03
C9U G45U | 0.04
C9U G45C | 0.03
C9U G45A | 0.06
A10G A38U | 0.8
A10G A38G | 0.88
A10G A38C | 0.91
A10C G49A | 0.02
A10C G49C | 0.02
A10C G49U | 0.02
A10C A7G | 0.06
A10C A7U | 0.06
A10C A7C | 0.04
C9U U24A | 0.06
C9U U24C | 0.06
C9U U24G | 0.01

Variant | self-cleavage
A10C G30C | 0.01
A10C G30U | 0.01
A10C G30A | 0.01
A10C C15G | 0.04
A10C C15U | 0.04
A10C C15A | 0.08
C9U G23U | 0.03
C9U G23A | 0.12
C9U G23C | 0.03
C9G G48U | 0.06
C9G G48A | 0.07
C9G G48C | 0.08
C9U | 0.78
A10C C33U | 0.04
A10C C33A | 0.03
A10C C33G | 0.02
A10C G35A | 0.07
A10C G35C | 0.03
A10C G35U | 0.04
C9G U18C | 0.66
C9G U18A | 0.85
C9G U18G | 0.73
C9U G53U | 0.17
C9U G53C | 0.05

Variant | self-cleavage
C9U G53A | 0.63
A10C U37C | 0.09
A10C U37G | 0.11
A10C U37A | 0.11
C9U G22C | 0.03
C9U G22A | 0.68
C9U G22U | 0.26
C9U G34A | 0.41
C9U G34U | 0.28
C9U G34C | 0.11
C9U U43C | 0.16
C9U U43A | 0.68
C9U U43G | 0.4
A10G G30A | 0.05
A10G G30C | 0.07
C9U G51A | 0.28
C9U G51C | 0.04
C9U G51U | 0.11
A10G A46G | 0.08
A10G A46C | 0.06
A10G A46U | 0.11
A10G C25U | 0.4
A10G C25G | 0.08
A10G C25A | 0.07

Variant | self-cleavage
A10C C9A | 0.43
A10C C9U | 0.06
A10C C9G | 0.07
A10C G23A | 0.03
A10C G23U | 0.02
A10C G23C | 0.01
A10G A36U | 0.94
A10G A36C | 0.26
A10G A36G | 0.86
A10C C27G | 0.02
A10C C27A | 0.06
A10C C27U | 0.02
A10C C20G | 0.03
A10C C20U | 0.08
A10C C20A | 0.08
A10G A39U | 0.69
A10G A39C | 0.61
A10G A39G | 0.82
C9G G47C | 0.06
C9G G47U | 0.07
C9U G42U | 0.04
C9U G42A | 0.09
C9U G42C | 0.04
A10G A16G | 0.89

Variant | self-cleavage
A10G A16U | 0.61
A10G A16C | 0.27
A10C C21G | 0.01
A10C C21A | 0.04
A10C C21U | 0.06
A10C C14A | 0.02
A10C C14U | 0.03
A10C C14G | 0.04
C9G U37G | 0.92
C9G U37C | 0.94
C9G U37A | 0.76
A10C A16U | 0.08
A10C A16C | 0.09
A10C A16G | 0.14
A10C A29C | 0.02
A10C A29G | 0.03
A10C A29U | 0.02
C9U G30A | 0.02
C9U G30U | 0.02
C9U G30C | 0.03
A10G C11A | 0.38
A10G C11G | 0.12
A10G C11U | 0.8
C9U G47A | 0.06

Variant | self-cleavage
C9U G47U | 0.06
C9U G47C | 0.02
A10C G51C | 0.02
A10C G51U | 0.04
A10C G51A | 0.06
A10G C32U | 0.1
A10G C32G | 0.15
A10G C32A | 0.07
A10G A28U | 0.43
A10G A28G | 0.15
A10G A28C | 0.63
C9G G51A | 0.23
C9G G51C | 0.06
C9G G51U | 0.12
C9G G53A | 0.48
C9G G53U | 0.14
C9G G53C | 0.05
A10G A41C | 0.39
A10G A41G | 0.2
A10G A41U | 0.76
C9U G54C | 0.71
C9U G54A | 0.69
C9U G54U | 0.72
C9G U24A | 0.08

Variant | self-cleavage
C9G U24G | 0.04
C9G U24C | 0.1
C9U G44U | 0.69
C9U G44C | 0.67
C9U G44A | 0.76
A10C C25G | 0.01
A10C C25A | 0.03
A10C C25U | 0.04
A10C A38U | 0.08
A10C A38G | 0.08
A10C A38C | 0.07
A10C G22C | 0.02
A10C G22A | 0.05
A10C G22U | 0.03
A10C | 0.12
A10G | 0.91
A10C A8G | 0.06
A10C A8U | 0.04
A10C A8C | 0.15
A10C G47A | 0.02
A10C G47U | 0.03
A10C G47C | 0.02
A10C A39C | 0.05
A10C A39G | 0.06

Variant | self-cleavage
A10C A39U | 0.05
A10C G44C | 0.16
A10C G44U | 0.22
A10C G44A | 0.06
A10G G13C | 0.03
A10G G13U | 0.04
A10G G13A | 0.08
A10G C52G | 0.75
A10G C52A | 0.92
A10G C52U | 0.95
A10C G53A | 0.11
A10C G53C | 0.02
A10C G53U | 0.06
C9U U18G | 0.57
C9U U18A | 0.6
C9U U18C | 0.53
A10G C31A | 0.05
A10G C31U | 0.36
A10G C31G | 0.1
A10G A40U | 0.27
A10G A40G | 0.34
A10G A40C | 0.08
A10C C32G | 0.02
A10C C32U | 0.02

Variant | self-cleavage
A10C C32A | 0.02
A10G C20G | 0.09
A10G C20U | 0.81
A10G C20A | 0.78
C9U U37C | 0.82
C9U U37A | 0.4
C9U U37G | 0.85
A10G G22C | 0.05
A10G G22U | 0.16
A10G G22A | 0.38
A10C G54C | 0.14
A10C G54U | 0.3
A10C G54A | 0.17
A10G A29U | 0.07
A10G A29C | 0.05
A10G A29G | 0.09
C9G G49U | 0.09
C9G G49A | 0.09
C9G G49C | 0.06
A10G C15A | 0.17
A10G C15U | 0.14
A10G C15G | 0.2
C9U G50A | 0.28
C9U G50U | 0.86

Variant | self-cleavage
C9U G50C | 0.73
C9G G50U | 0.84
C9G G50A | 0.48
C9G G50C | 0.59
A10C C26G | 0.03
A10C C26A | 0.03
A10C C26U | 0.03
A10G C9U | 0.77
A10G C9G | 0.41
A10G C9A | 0.57
A10C A17U | 0.08
A10C A17C | 0.03
A10C A17G | 0.1
A10C G34A | 0.04
A10C G34C | 0.03
A10C G34U | 0.05
A10C A46G | 0.03
A10C A46U | 0.02
A10C A46C | 0.02
A10C G45C | 0.02
A10C G45U | 0.02
A10C G45A | 0.02
C9G U12C | 0.1
C9G U12A | 0.13

Variant | self-cleavage
C9G U12G | 0.11
A10G A7G | 0.39
A10G A7U | 0.09
A10G A7C | 0.06
A10C G42C | 0.02
A10C G42A | 0.03
A10C G42U | 0.01
A10C C31A | 0.02
A10C C31U | 0.03
A10C C31G | 0.03
A10C A40U | 0.03
A10C A40C | 0.03
A10C A40G | 0.04
A10G G19A | 0.28
A10G G19U | 0.13
A10G G19C | 0.09
A10C G19U | 0.03
A10C G19C | 0.02
A10C G19A | 0.04
A10G C33A | 0.1
A10G C33U | 0.33
A10G C33G | 0.07
